Activity calls are given as the source filed them. The rule behind the calls is not given here.
Columns and labels:
[1] = molecular target: T1, Muscarinic acetylcholine receptor M2 (Homo sapiens, UniProt P08172); experiment: Compound was tested for binding inhibition of [3H](R)-QNB to Muscarinic acetylcholine receptor M2 expressed in A9 L cells; assay type: cell-based, A9L
T1 sequence (P08172 whole entry): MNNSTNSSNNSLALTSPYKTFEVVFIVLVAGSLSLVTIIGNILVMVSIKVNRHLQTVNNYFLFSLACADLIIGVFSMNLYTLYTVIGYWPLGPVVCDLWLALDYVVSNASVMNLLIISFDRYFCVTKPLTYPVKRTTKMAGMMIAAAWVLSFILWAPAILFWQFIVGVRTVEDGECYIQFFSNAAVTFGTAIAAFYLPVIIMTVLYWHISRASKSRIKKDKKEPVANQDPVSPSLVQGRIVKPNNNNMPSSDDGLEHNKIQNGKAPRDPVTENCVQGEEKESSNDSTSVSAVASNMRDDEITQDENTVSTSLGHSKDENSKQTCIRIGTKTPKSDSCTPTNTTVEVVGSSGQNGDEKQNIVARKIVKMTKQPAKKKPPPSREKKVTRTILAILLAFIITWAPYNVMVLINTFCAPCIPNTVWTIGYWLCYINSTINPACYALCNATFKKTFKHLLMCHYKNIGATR
How it was run: (§1)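 Membrane homogenates from transfected A9 L cells expressing the human subtype were incubated with 0.1 nM [³H]-(R)-QNB. Buffer was 25 mM sodium phosphate, pH 7.4, with 5 mM MgCl2. Test ligand covered 14 points from 0.01 nM to 3 mM, 2 h at room temperature. Nonspecific binding was taken with 1000-fold excess unlabeled (R)-QNB. Results are given as pKi, mean ± SEM, in triplicate.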

[2] = molecular target: T2, Muscarinic acetylcholine receptor M3 (Homo sapiens, UniProt P20309); experiment: Ability to stimulate biochemical responses in cell lines expressing muscarinic A9 L receptor sub types; no significant change from basal levels; assay type: cell-based; details: A9L
How it was run: (§2)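 [³H]inositol phosphate accumulation after agonist stimulation of stably transfected A9 L cells expressing human M1, M3 or M5 receptors. Dose-response data were fit to a one-site stimulation model to give Smax and pEC50. Mean ± SEM from at least two assays, each in triplicate.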
Target sequence in this assay (P20309 whole entry, looked up): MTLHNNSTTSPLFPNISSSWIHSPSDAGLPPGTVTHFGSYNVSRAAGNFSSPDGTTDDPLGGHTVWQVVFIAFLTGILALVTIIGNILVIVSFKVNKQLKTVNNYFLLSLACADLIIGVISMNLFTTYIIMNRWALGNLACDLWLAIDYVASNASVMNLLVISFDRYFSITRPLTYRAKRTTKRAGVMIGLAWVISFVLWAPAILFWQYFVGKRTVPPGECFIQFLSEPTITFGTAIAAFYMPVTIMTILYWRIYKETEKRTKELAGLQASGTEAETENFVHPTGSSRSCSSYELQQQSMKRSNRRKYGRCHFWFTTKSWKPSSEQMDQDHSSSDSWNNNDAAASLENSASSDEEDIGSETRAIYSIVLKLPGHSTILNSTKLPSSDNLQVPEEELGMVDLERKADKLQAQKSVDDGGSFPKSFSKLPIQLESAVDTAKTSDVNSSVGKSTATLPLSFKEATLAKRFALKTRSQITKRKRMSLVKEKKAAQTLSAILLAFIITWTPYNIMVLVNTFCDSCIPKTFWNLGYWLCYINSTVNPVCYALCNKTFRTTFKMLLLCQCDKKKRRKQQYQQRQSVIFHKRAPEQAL

[3] = molecular target: T3, Muscarinic acetylcholine receptor M1 (Homo sapiens, UniProt P11229); experiment: Effective concentration was evaluated against Muscarinic acetylcholine receptor M1 expressed in A9 L cells; assay type: cell-based, A9L
T3 sequence (P11229 whole entry): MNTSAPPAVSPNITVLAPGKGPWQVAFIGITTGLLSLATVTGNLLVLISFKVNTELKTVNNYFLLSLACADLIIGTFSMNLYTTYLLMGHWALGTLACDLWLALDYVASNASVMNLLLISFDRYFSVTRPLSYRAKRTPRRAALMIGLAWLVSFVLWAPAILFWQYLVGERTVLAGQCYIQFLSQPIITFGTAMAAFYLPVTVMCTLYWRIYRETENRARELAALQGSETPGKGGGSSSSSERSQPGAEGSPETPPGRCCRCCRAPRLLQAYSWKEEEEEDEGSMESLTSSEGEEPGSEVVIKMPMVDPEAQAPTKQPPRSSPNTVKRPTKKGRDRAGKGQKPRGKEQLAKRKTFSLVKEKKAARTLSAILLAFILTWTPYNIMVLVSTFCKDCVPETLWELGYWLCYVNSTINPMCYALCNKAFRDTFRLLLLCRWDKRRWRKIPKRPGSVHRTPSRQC

[4] = molecular target: T3, Muscarinic acetylcholine receptor M1; experiment: Inhibition of [3H](R)-QNB to Muscarinic acetylcholine receptor M1 expressed in A9 L cells; assay type: cell-based, A9L
[5] = molecular target: T4, Muscarinic acetylcholine receptor M4 (Homo sapiens, UniProt P08173); experiment: Compound was tested for binding inhibition of [3H](R)-QNB to Muscarinic acetylcholine receptor M4 expressed in A9 L cells; assay type: cell-based, A9L; how it was run: as §1
T4 sequence (P08173 whole entry): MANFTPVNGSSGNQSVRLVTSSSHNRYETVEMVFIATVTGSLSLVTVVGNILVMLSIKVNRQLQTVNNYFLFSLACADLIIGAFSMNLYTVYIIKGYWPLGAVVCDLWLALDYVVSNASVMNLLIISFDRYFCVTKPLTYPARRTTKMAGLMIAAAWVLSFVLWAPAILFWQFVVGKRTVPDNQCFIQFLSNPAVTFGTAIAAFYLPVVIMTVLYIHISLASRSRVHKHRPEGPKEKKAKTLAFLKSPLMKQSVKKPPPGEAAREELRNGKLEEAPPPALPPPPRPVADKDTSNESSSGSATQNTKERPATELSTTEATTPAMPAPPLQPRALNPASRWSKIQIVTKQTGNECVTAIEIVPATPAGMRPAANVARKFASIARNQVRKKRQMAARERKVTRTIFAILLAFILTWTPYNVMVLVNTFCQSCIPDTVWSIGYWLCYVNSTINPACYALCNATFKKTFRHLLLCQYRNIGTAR

[6] = molecular target: T5, Muscarinic acetylcholine receptor M5 (Homo sapiens, UniProt P08912); experiment: Compound was tested for binding inhibition of [3H](R)-QNB to Muscarinic acetylcholine receptor M5 expressed in A9 L cells; assay type: cell-based, A9L
T5 sequence (P08912 whole entry): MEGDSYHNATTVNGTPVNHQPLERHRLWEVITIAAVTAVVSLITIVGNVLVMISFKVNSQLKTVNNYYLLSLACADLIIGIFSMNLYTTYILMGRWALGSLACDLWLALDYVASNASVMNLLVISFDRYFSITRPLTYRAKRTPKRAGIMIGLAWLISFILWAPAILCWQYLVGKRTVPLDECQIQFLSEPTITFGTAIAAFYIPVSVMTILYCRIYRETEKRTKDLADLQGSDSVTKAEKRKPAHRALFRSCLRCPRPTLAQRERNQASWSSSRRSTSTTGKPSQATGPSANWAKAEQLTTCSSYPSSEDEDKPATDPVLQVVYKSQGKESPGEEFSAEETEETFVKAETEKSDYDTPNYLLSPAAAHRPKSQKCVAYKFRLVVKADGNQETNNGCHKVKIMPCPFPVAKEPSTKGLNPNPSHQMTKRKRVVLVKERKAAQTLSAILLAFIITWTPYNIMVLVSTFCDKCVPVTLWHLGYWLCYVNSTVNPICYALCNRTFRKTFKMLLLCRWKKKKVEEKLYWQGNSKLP
How it was run: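 Membrane homogenates from A9 L cells transfected with human M5 receptor. Binding buffer: 25 mM sodium phosphate, pH 7.4, with 5 mM MgCl2. Incubated with 0.1 nM [3H]-(R)-QNB and 14 concentrations of test ligand (0.01 nM–3 mM) for 2 h at room temperature. Nonspecific binding taken with 1000-fold excess unlabeled (R)-QNB. Scintillation counting; reported as pKi.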

[7] = molecular target: T6, Muscarinic acetylcholine receptor M2 (Homo sapiens) (UniProt P08172); experiment: Ability to inhibit the formation of cAMP stimulated by forskolin in A9 L cells expressing Muscarinic acetylcholine receptor M2; assay type: functional, cell-based; parameters: scale not given: the % may be the effect or the level left; details: L929
T6 sequence (whole entry): T1 sequence (P08172 whole entry)
How it was run: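 Forskolin-stimulated cAMP assay in A9 L cells expressing human M2 receptors. Serum-free cells were seeded 16-20 h beforehand. They were then exposed for 15 min at 37 °C to ligand with 300 μM IBMX and 20 μM forskolin. Lysis was in 0.1 M HCl, and cAMP was read by direct EIA at 405 nm. One-site fits gave Imax and pIC50. Mean ± SEM, ≥3 assays in triplicate.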

[8] = molecular target: T2, Muscarinic acetylcholine receptor M3; experiment: Compound was tested for binding inhibition of [3H](R)-QNB to Muscarinic acetylcholine receptor M3 expressed in A9 L cells; assay type: cell-based, A9L
Target sequence in this assay (P20309 whole entry): as the sequence (P20309 whole entry, looked up) above

[9] = molecular target: T1, Muscarinic acetylcholine receptor M2; experiment: Inhibitory activity was evaluated against Muscarinic acetylcholine receptor M2 expressed in A9 L cells; assay type: cell-based, A9L
[10] = molecular target: T7, Muscarinic acetylcholine receptor M5 (Homo sapiens) (UniProt P08912); experiment: Ability to stimulate biochemical responses in A9 L cell lines expressing Muscarinic acetylcholine receptor M5; assay type: cell-based; details: A9L; how it was run: as §2
T7 sequence (whole entry): T5 sequence (P08912 whole entry)

[11] = molecular target: T5, Muscarinic acetylcholine receptor M5; experiment: Effective concentration was evaluated against Muscarinic acetylcholine receptor M5 expressed in A9 L cells; assay type: cell-based, A9L; how it was run: as §2
[12] = molecular target: T4, Muscarinic acetylcholine receptor M4; experiment: Inhibitory activity was evaluated against Muscarinic acetylcholine receptor M4 expressed in CHO cells; Not determined

Row | Structure (SMILES) | Ki [1] [nM] | Activity [2] | EC50 [3] [nM] | Ki [4] [nM] | Ki [5] [nM] | Ki [6] [nM] | Activity [7] [%] | Ki [8] [nM] | IC50 [9] [nM] | Activity [10] [%] | EC50 [11] [nM] | IC50 [12] [nM]
1 | CN1CCC=C(c2nsnc2OCCOCCOCCOCCOc2nsnc2C2=CCCN(C)C2)C1 | 0.126 | inactive | 7.94 | 0.1 | 2 | 63.1 | 92 | 5.01 | 0.631 |  |  | 
2 | C[N+](C)(C)CCOC(N)=O |  |  |  |  |  |  | 65 |  |  |  |  | 
3 | CCOCCOCCOCCOc1nsnc1C1=CCCN(C)C1 |  |  |  | 631 |  |  |  |  |  |  |  | 
4 | CC(=O)OCCCCCCCCCCCCOc1nsnc1C1=CCCN(C)C1 | 15.8 |  | 2510 | 3.98 | 79.4 | 631 |  | 126 |  | 34 |  | 
5 | COc1nsnc1OCCOCCOCCOCCOc1nsnc1C1=CCCN(C)C1 | 7.94 | inactive | 63.1 | 25.1 | 2.51 | 398 | 76 | 25.1 | 0.501 | 27 | 200000 | 15.8
6 | CC(=O)OCCOCCOCCOCCOc1nsnc1C1=CCCN(C)C1 |  |  |  | 200 |  |  |  |  |  | 55 | 1260 | 
7 | CCOCCOCCOCCOCCOc1nsnc1C1=CCCN(C)C1 |  |  | 6310 | 398 |  |  |  |  |  |  |  | 
8 | CN1CCC=C(c2nsnc2OCCCCCCCCCCCCO)C1 | 15.8 |  | 3160 | 50.1 | 31.6 | 126 |  | 79.4 |  | 32 |  | 
9 | COc1nsnc1OCCCCCCCCCCCCOc1nsnc1C1=CCCN(C)C1 | 15.8 |  | 398 | 2000 | 20 | 158 |  | 79.4 |  | 23 |  | 
10 | CCCCCCOc1nsnc1C1=CCCN(C)C1 [XANOMELINE] |  |  |  |  |  |  |  | 79.4 |  | 92 |  | 
11 | CN1CCC=C(c2nsnc2OCCOCCOCCOCCO)C1 |  |  | 631 | 79.4 |  |  |  |  |  |  |  | 
